# In the library only some 11% were active in any assay of this set; here they are far more common.
# WT yeast gro inh = growth inhibition of WT strain, primary screen, mitochondrial fusion inhibitor project, WT and mutant strains, chemical genetic | inhibition, % at 10 µM | 2.1% of 190,000 active | mitochondrial fusion phenotypic screen; in the data active means inhibition above about 58%; tested in S. cerevisiae
# Diaphorase act = compounds boosting diaphorase resazurin reduction – biochemical, uHTS, resorufin fluorescence, counter-screen for diaphorase-coupled primary assays, primary screen; activation factor at 20 µM; 0.005% of 190,000 active; Diaphorase/resazurin coupled assay, 16 min; hits give high values; 1 = vehicle wells, 0 = NADH-free wells; AID 1229, 2008;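 active means diaphorase activity raised at least twofold by the compound at 20 µM; inactive means activation factor below 2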
#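 Material: purified diaphorase enzyme from Clostridium kluyveri; Also added: 0.114 mM NADH and 0.1 mM resazurin, final amounts; Doses: single compound dose of 20 µM, 1% DMSO final; Times: 16 min enzyme reaction, ambient temperature; Detection: resorufin fluorescence, excitation 544 nm, emission 590 nm; Measure: increased resorufin signal from activators or reducing compounds.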
# L major viab = Leishmania major promastigote growth inhibition, primary screen. Leishmania major promastigotes, resazurin fluorescence viability. inhibition, % at 10 µM. 9% of 200,000 active;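 further: promastigotes grown with compound for 44 hours at 28 °C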
# Diaph inh CS = diaphorase inhibitors and chemical oxidizers, primary screen, counter-screen for diaphorase-coupled primary assays, biochemical, uHTS, resorufin fluorescence; 0.69% of 190,000 active; diaphorase resazurin-to-resorufin fluorescence, NADH, 16 min; bacterial (C. kluyveri) enzyme, not human; inhibition, % at 20 µM;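 active means primary screen inhibition at 20 µM above a set limit, cut at about 50% in these data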
#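 Assay system – diaphorase enzyme from Clostridium kluyveri · Amount – diaphorase 0.14 U/mL (working solution) · Times – reaction incubation of 16 min at room temperature · Controls – No-NADH positive control and DMSO neutral control · Signal – resorufin fluorescence 544/590 nm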
# G6PDH counter = L. mesenteroides G6PDH inhibitors, counter-screen for G6PDH-coupled screening assays, biochemical, Leuconostoc mesenteroides enzyme | Purified L. mesenteroides G6PDH, diaphorase/resazurin coupled fluorescence, 45 min | 0.12% of 200,000 active | glucose-6-phosphate dehydrogenase [Leuconostoc mesenteroides] | inhibition, % at 5 µM
# A number is an active result; . = inactive; / = no result given. Unless noted, no stated cut-off is given here; in the data, active means inhibition above about 50%; inactive means the rest.
SMILES,WT yeast gro inh,Diaphorase act,L major viab,Diaph inh CS,G6PDH counter
Cc1cc(C(=O)CSc2cccc[n+]2[O-])c(C)n1-c1ccc(Br)cc1,.,.,95,.,.
c1csc(CNc2nc(-c3cccs3)nc3ccccc23)c1,79.0,.,82.8,.,.
O=C(NC(c1ccccc1)c1ccccc1)c1cccc(S(=O)(=O)NCc2ccccc2)c1,.,.,.,.,.
CC1CC2=C(NC(=S)NC2c2ccccc2F)/C(=C/c2ccccc2F)C1 (centres undefined),80,.,.,.,.
O=C(O)Cn1c(CC(=O)N2CCCC2)nc2ccccc21,63,.,.,.,.
COc1ccc(CCNc2nc(N3CCCCC3)nc(N3CCCCC3)n2)cc1OC,.,.,95,.,.
CCCCN(CCCC)c1ncnc2nc[nH]c12,78,.,.,.,.
COc1ccc(N2C(=O)N(Cc3cccc(F)c3)c3ccccc3S2(=O)=O)cc1,.,.,.,.,.
CC(C)c1ccccc1OCCCCCNCCO,.,.,91,.,.
COc1cc(S(=O)(=O)N2CCOCC2)ccc1NC(=O)COC(=O)CC12CC3CC(CC(C3)C1)C2,.,.,99.8,.,.
CCCC[n+]1ccn(-c2nc3ccccc3nc2[N-]S(=O)(=O)c2ccc(C)cc2)c1,.,.,99.3,.,.
COc1ccccc1Oc1ccc(S(=O)(=O)N2CCCC2)cc1,.,.,99,.,.
O=C(N/N=C/c1sc2ccccc2c1O)c1ccccc1,.,.,98,.,.
O=C(CSc1n[nH]c(-c2ccc(S(=O)(=O)N3CCCCC3)cc2)n1)Nc1nccs1,.,.,.,.,.
Fc1ccc(COc2ccc(Br)cc2CNCC2CCCO2)cc1 (centres undefined),.,.,82,.,.
COc1ccc(C(C#N)N2N=C(c3ccccc3)CC2c2ccccc2)cc1OC (centres undefined),.,.,100.2,.,.
Fc1ccc(CNc2nc(-c3ccccc3)nc3ccccc23)cc1,.,.,69.2,.,.
Cc1scc(-c2n[nH]c(=S)n2Cc2ccccc2)c1C,71,.,.,.,.
COCCN(C(=S)Nc1ccc(C)cc1)C(C)c1cccnc1 (centres undefined),.,.,80,.,.
CC1CCN(S(=O)(=O)c2ccc3c(c2)oc(=O)n3CC(=O)N2CCc3ccccc3C2)CC1,.,.,.,.,.
COCCn1c(SCC(=O)Nc2ccc(S(=O)(=O)N(C)C)cc2)nc2ccccc21,.,.,.,.,.
Cc1nc2cc(C(=O)N3CCc4ccccc43)ccc2n1-c1ccc(F)c(F)c1,.,.,.,.,.
Cc1ccc(S(=O)(=O)c2nc(-c3cccs3)oc2NCCCN(C)C)cc1,.,.,98.4,.,.
Cc1ccc(C(C)(C)C)c(OCCOCCN2CCCC2)c1,.,.,95.6,.,.
N#CC1(c2nc3ccccc3[nH]2)CC1c1ccc2c(c1)OCO2 (centres undefined),.,.,.,.,.
SMILES,WT yeast gro inh,Diaphorase act,L major viab,Diaph inh CS,G6PDH counter
Cc1nn(C)cc1/C=C/C(=O)c1ccc(O)cc1,.,.,.,.,.
CC1CCC2C(=O)N(c3ccc(C(=O)NCc4ccccc4)cc3)C(=O)C2C1 (centres undefined),.,.,.,.,.
c1ccc(-c2nnc(-c3ccccn3)nn2)nc1,.,/,/,/,/
C(=N\Nc1ncnc2nc[nH]c12)/c1cccs1,.,.,.,.,.
Cc1ccc(C)c(OCCn2cc(/C=C(\C#N)C(=O)NCc3ccco3)c3ccccc32)c1,.,.,65,.,.
CC(CCc1ccccc1)NC(=O)C(=O)Nc1ccccc1 (centres undefined),.,.,.,.,.
COCCCNCCCOc1ccc(C)cc1Br,.,.,99,.,.
CCCCOC(=O)Nc1ccc(S(=O)(=O)Nc2ccc([N+](=O)[O-])cc2)cc1,.,.,78,.,.
N#CC(C#N)=Cc1cccn1-c1ccc(S(N)(=O)=O)cc1,.,.,.,.,.
CCOC(=O)/C(=C\c1ccc(C)cc1)NC(=O)c1ccccc1,.,.,.,.,.
CC1(C)Cc2c(C#N)c(N3CCN(C(=O)c4ccco4)CC3)nc(Cc3ccccc3)c2CO1,.,.,90,.,.
Cc1cccc(Nc2nc(-c3ccccn3)cs2)n1,.,.,100,.,.
Cc1ccc(C(=O)OCCN2CCN(c3ncc(C(F)(F)F)cc3Cl)CC2)cc1,67.3,.,.,.,.
C/C(CCc1ccc2c(c1)OCO2)=N\N=C(/N)SC1CC(=O)N(c2ccccc2F)C1=O (centres undefined),.,.,.,.,.
O=C(OCC(=O)N1CCCc2ccccc21)c1cncc(Br)c1,.,.,.,.,.
Cc1occc1C(=O)N=Nc1c(O)n(C)c2ccccc12,.,.,71,.,.
O=C(N/N=C/c1ccc[nH]1)c1ccc([N+](=O)[O-])cc1,.,.,79,.,.
O=C(NCCc1c[nH]c2ccccc12)c1cc2sccc2n1Cc1ccccc1,.,.,99.6,.,.
CCCn1c(NCc2c[nH]c3ccccc23)nc2ccccc21,.,.,.,.,.
Fc1ccc(N/N=C2/CC(c3ccccc3)Oc3ccccc32)c(F)c1 (centres undefined),.,.,72,.,.
COc1ccc(-c2cc(C(F)(F)F)nc(SCC(=O)NCCCN3CCOCC3)n2)cc1,.,.,.,.,.
Cc1cc(=O)oc2cc(OCC(O)CN3CCN(c4ccc(F)cc4)CC3)ccc12 (centres undefined),.,.,.,.,.
Cc1ccc(-c2c[n+](CC(=O)OCc3ccccc3)c3n2CCC3)cc1,.,.,.,.,.
CCN(CC)CCCOc1ccc(Cl)c(Cl)c1,.,.,83,.,.
CCOC(=O)c1cc2c(=O)n3ccccc3nc2n(CCOC)c1=NC(=O)c1c(-c2c(F)cccc2Cl)noc1C,.,.,67,.,.
SMILES,WT yeast gro inh,Diaphorase act,L major viab,Diaph inh CS,G6PDH counter
COC(=O)c1cc(Br)c(=O)n(-c2cccc(F)c2)c1,.,.,.,.,.
CCc1nccn1-c1cc(C(C)(C)C)nc2c(-c3ccc(Cl)cc3)cnn12,.,.,.,.,.
CN(C)c1ccc(C2SCCN2C(=O)c2ccc([N+](=O)[O-])cc2)cc1 (centres undefined),.,.,.,.,.
CC(C)CC(=O)N(Cc1ccc(F)cc1)C1CCS(=O)(=O)C1 (centres undefined),.,.,.,.,.
CC(C1CC2CCC1C2)n1c(-c2ccco2)n[nH]c1=S (centres undefined),71.7,.,.,.,.
Nc1c(C(=O)NCCN2CCOCC2)c2nc3ccccc3nc2n1-c1ccccc1,.,.,.,.,.
CC1=NOC(=O)/C1=C\c1ccc(-c2ccccc2Br)o1,72,.,99,.,.
COc1cccc(/C=N/NC(=O)c2cc(C34CC5CC(CC(C5)C3)C4)[nH]n2)c1,.,.,89,.,.
Cc1ccc(S(=O)(=O)NCCC(=O)Nc2nnc(C)s2)cc1,.,.,.,.,.
CCc1ccc(C(C(=O)NC2CCCC2)N(C(=O)/C=C/C(=O)Nc2cc(C)on2)c2ccccc2C)cc1 (centres undefined),.,.,99,.,.
